Active and inactive are the calls of the source. The rule behind the calls is not given here.
Legend:
[1] = Bioavailability in mouse; format: ADME, organism-based; conditions: in vivo
[2] = target: T1, 5-hydroxytryptamine receptor 2C (Homo sapiens, UniProt P28335); assay: Agonist activity at human 5-HT2C receptor expressed in HEK293 cells assessed as calcium flux by FLIPR assay; format: functional, cell-based
T1 sequence (P28335 whole entry): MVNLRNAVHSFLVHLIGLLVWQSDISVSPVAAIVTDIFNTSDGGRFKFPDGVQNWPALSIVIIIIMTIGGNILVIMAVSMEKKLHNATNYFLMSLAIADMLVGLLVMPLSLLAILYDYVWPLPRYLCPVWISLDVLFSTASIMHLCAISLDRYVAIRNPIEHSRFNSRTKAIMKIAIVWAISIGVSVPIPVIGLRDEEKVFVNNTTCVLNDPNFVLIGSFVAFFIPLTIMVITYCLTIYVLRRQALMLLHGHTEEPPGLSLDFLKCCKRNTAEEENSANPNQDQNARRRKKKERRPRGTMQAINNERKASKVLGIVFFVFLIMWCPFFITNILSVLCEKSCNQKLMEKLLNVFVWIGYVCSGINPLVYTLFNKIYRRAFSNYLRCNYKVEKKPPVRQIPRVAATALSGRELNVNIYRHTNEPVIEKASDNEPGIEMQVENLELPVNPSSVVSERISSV

[3] = target: T2, 5-hydroxytryptamine receptor 2C (Homo sapiens) (UniProt P28335); assay: Agonist activity at human 5-HT2C receptor expressed in HEK293 cells assessed as calcium flux by FLIPR assay relative to 5-HT; format: functional, cell-based
T2 sequence (whole entry): T1 sequence (P28335 whole entry)
How it was run: (§1)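 Flp-In-293 cells stably expressing human 5-HT2A, 5-HT2B or 5-HT2C-INI; grown 24–48 h in DMEM/10% dialyzed FBS, plated on poly-L-Lys at 12000 cells/well in 1% dialyzed FBS for 24 h. Loaded 1 h at 37 °C with calcium dye in HBSS, 20 mM Hepes pH 7.40, 2.5 mM probenecid.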

[4] = target: 5-hydroxytryptamine receptor 2B (Homo sapiens, UniProt P41595); assay: Agonist activity at human 5-HT2B receptor expressed in HEK293 cells assessed as calcium flux at 10 uM by FLIPR assay; format: functional, cell-based
How it was run: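 Flp-In-293 cells stably expressing human 5-HT2A, 5-HT2B or 5-HT2C-INI, grown in DMEM with 10% dialyzed FBS, then plated for 24 h in 1% dialyzed FBS. Cells were loaded 1 h at 37 °C with calcium dye in Hepes-buffered HBSS, pH 7.40, containing 2.5 mM probenecid. FLIPR read 10 s baseline, then 120 s after drug addition.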

[5] = target: T3, 5-hydroxytryptamine receptor 2A (Homo sapiens, UniProt P28223); assay: Agonist activity at human 5-HT2A receptor expressed in HEK293 cells assessed as calcium flux by FLIPR assay; format: functional, cell-based
[6] = target: T3, 5-hydroxytryptamine receptor 2A; assay: Agonist activity at human 5-HT2A receptor expressed in HEK293 cells assessed as calcium flux by FLIPR assay relative to 5-HT; format: functional, cell-based; how it was run: as §1
Homo sapiens = organism: Homo sapiens; assay: Selectivity ratio of EC50 for human 5-HT2A receptor to EC50 for human 5HT2C receptor
CYP2D6 = CYP2D6 (Homo sapiens, UniProt P10635); assay: Inhibition of human CYP2D6 using dextromethorphan as substrate at 10 uM; format: ADME; conditions: probe dextromethorphan
CYP2C9 = CYP2C9 (Homo sapiens, UniProt P11712); assay: Inhibition of human CYP2C9 using diclofenac as substrate at 10 uM; format: ADME; conditions: probe diclofenac
CYP2C19 = CYP2C19 (Homo sapiens, UniProt P33261); assay: Inhibition of human CYP2C19 using omeprazole as substrate at 10 uM; format: ADME; conditions: probe omeprazole
CYP2B6 = target: T4, CYP2B6 (Homo sapiens, UniProt P20813); assay: Inhibition of human CYP2B6 using bupropion as substrate at 10 uM; format: ADME; conditions: probe bupropion
T4 sequence (P20813 whole entry): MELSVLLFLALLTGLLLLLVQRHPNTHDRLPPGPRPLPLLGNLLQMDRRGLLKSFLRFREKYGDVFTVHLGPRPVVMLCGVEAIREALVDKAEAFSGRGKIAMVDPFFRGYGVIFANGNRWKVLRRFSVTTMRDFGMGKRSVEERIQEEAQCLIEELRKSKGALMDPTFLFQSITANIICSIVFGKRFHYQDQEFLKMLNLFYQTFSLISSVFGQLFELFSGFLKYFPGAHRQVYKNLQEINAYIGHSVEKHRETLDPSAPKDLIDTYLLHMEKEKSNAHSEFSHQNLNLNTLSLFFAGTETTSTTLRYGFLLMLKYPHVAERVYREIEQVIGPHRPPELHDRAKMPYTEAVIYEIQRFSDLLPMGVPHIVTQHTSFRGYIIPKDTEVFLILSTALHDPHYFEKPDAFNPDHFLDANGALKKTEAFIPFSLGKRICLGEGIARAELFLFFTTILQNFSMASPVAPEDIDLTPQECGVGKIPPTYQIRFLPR

[7] = target: Voltage-gated inwardly rectifying potassium channel KCNH2 (Homo sapiens, UniProt Q12809); assay: Inhibition of human ERG channel expressed in CHO cells by patch clamp method; format: cell-based; conditions: human, cho
hERG (KCNH2) [8] = target: T5, hERG (KCNH2) (Homo sapiens, UniProt Q12809); assay: (§2) Inhibition of human ERG channel expressed in CHO cells at […] by patch clamp method; format: cell-based; conditions: CHO cells expressing human ERG channel
hERG (KCNH2) [9] = target: T5, hERG (KCNH2); assay: as §2; format: cell-based; conditions: CHO cells expressing human ERG channel; remark: listed apart in the source
hERG (KCNH2) [10] = target: T5, hERG (KCNH2); assay: Inhibition of human ERG channel expressed in CHO cells at 3.3 uM by patch clamp method; format: cell-based; conditions: CHO cells expressing human ERG channel
How it was run: (§3)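 hERG current recorded in CHO cells by automated patch clamp; percent inhibition at 0.37, 1.1, 3.3, 10 and 30 µM.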

hERG (KCNH2) [11] = target: T5, hERG (KCNH2); assay: Inhibition of human ERG channel expressed in CHO cells at 10 uM by patch clamp method; format: cell-based; conditions: CHO cells expressing human ERG channel; how it was run: as §3
hERG (KCNH2) [12] = target: T5, hERG (KCNH2); assay: Inhibition of human ERG channel expressed in CHO cells at 30 uM by patch clamp method; format: cell-based; conditions: CHO cells expressing human ERG channel; how it was run: as §3
[13] = target: 5-hydroxytryptamine receptor 1A (Homo sapiens, UniProt P08908); assay: Binding affinity to 5HT1A receptor (unknown origin)
[14] = target: 5-hydroxytryptamine receptor 7 (Homo sapiens, UniProt P34969); assay: Binding affinity to 5HT7 receptor (unknown origin)
[15] = target: Alpha-2A adrenergic receptor (Homo sapiens, UniProt P08913); assay: Binding affinity to adrenergic alpha-2A receptor (unknown origin)
[16] = target: Alpha-2B adrenergic receptor (Homo sapiens, UniProt P18089); assay: Binding affinity to adrenergic alpha-2B receptor (unknown origin)
[17] = target: Alpha-2C adrenergic receptor (Homo sapiens, UniProt P18825); assay: Binding affinity to adrenergic alpha-2C receptor (unknown origin)
D(3) dopamine receptor = D(3) dopamine receptor (Homo sapiens, UniProt P35462); assay: Binding affinity to dopamine D3 receptor (unknown origin)
Mus musculus = assay: Antipsychotic activity in C57BL/6J mouse assessed as reduction of amphetamine-induced locomotor activity administered ip 15 mins prior to amphetamine challenge measured for 105 mins by open field test relative to vehicle-treated control; format: functional, organism-based
CYP3A4 = CYP3A4 (Homo sapiens, UniProt P08684); assay: Inhibition of human CYP3A4 using midazolam as substrate at 10 uM; format: ADME; conditions: probe midazolam
How it was run: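 Human liver microsomes with test compound at 10 µM; percent inhibition determined using bupropion (2B6), dextromethorphan (2D6) or midazolam (3A/3A4) as probe substrates.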

[18] = target: 5-hydroxytryptamine receptor 6 (Homo sapiens, UniProt P50406); assay: Binding affinity to 5HT6 receptor (unknown origin)

T5 sequence (Q12809 whole entry): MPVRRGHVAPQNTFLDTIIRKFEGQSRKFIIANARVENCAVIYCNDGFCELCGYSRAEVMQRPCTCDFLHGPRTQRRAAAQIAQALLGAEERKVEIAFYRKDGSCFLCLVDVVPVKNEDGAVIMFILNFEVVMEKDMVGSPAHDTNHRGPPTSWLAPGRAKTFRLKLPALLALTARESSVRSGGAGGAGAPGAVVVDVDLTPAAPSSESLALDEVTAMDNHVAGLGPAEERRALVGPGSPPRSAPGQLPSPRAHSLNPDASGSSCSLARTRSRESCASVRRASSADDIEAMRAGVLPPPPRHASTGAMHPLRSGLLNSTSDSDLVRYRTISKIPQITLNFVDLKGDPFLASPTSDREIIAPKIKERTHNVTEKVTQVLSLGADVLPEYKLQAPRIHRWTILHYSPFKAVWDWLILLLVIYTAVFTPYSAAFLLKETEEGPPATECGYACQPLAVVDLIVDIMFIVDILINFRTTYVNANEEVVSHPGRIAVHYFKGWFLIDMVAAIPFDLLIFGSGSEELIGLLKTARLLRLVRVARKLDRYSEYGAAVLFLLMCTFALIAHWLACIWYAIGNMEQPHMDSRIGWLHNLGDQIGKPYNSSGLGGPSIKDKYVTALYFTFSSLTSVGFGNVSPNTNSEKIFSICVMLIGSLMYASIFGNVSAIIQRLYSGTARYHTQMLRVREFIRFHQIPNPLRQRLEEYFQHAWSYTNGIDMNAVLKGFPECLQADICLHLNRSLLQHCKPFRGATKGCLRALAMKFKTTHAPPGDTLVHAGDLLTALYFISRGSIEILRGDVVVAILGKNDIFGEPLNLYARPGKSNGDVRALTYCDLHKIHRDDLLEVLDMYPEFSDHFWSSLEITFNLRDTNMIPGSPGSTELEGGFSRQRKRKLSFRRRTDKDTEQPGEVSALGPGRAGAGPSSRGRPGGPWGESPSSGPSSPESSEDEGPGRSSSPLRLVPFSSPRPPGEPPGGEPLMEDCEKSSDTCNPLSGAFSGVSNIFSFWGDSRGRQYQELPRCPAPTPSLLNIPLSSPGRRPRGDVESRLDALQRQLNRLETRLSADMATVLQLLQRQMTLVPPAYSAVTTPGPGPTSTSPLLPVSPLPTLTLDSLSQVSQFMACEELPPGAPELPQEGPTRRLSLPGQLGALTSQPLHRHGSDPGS
T3 sequence (P28223 whole entry): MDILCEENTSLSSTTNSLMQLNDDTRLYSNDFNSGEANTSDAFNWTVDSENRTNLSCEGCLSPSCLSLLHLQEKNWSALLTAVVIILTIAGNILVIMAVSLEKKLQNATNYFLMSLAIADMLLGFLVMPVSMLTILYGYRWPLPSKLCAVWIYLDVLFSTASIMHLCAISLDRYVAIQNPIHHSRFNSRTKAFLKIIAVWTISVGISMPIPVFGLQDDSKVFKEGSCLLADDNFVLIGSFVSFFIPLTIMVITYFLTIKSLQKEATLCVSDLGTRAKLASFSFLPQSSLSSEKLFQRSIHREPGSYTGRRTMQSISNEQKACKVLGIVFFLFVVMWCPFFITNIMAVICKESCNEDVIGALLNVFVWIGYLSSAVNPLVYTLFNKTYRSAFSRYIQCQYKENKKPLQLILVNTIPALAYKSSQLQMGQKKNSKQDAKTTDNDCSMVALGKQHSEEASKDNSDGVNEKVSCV
Sequence of Alpha-2A adrenergic receptor (P08913 whole entry): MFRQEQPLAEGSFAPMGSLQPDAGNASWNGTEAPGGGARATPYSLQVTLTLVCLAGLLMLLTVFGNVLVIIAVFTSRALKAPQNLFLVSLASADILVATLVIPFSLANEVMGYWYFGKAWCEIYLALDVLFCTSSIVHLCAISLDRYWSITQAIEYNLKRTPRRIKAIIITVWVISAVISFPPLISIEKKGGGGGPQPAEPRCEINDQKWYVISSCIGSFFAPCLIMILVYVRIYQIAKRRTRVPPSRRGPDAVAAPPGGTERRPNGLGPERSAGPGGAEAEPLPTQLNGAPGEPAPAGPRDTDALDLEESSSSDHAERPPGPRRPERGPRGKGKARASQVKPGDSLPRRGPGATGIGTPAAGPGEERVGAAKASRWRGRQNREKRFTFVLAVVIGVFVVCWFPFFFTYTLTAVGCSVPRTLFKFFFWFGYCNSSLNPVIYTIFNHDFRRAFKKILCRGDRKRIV
Sequence of Voltage-gated inwardly rectifying potassium channel KCNH2 (Q12809 whole entry): as the sequence (Q12809 whole entry) above
Sequence of 5-hydroxytryptamine receptor 7 (P34969 whole entry): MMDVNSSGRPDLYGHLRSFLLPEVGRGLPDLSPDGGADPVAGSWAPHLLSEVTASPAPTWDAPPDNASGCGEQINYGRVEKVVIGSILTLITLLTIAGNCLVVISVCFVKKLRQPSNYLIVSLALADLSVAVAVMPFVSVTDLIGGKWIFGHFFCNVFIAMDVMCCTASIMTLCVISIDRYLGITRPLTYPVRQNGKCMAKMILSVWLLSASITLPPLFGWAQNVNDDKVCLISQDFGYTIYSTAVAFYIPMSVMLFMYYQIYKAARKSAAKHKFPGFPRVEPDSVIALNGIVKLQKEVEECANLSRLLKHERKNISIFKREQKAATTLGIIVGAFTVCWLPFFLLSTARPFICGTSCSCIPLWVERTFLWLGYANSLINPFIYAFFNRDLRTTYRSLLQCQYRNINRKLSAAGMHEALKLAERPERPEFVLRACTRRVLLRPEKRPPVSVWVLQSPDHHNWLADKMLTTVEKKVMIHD
Sequence of CYP2C9 (P11712 whole entry): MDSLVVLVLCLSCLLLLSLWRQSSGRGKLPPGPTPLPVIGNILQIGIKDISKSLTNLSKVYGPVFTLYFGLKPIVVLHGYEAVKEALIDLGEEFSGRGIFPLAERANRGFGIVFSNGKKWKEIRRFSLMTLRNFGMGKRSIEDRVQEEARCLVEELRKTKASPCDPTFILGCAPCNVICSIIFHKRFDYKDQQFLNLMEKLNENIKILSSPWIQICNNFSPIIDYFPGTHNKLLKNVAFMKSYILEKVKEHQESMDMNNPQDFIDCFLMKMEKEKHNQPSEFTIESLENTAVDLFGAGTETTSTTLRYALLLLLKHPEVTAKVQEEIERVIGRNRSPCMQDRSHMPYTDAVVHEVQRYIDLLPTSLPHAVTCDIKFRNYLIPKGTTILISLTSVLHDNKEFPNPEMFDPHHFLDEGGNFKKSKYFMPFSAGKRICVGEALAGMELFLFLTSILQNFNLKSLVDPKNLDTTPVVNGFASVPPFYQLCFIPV
Sequence of 5-hydroxytryptamine receptor 2B (P41595 whole entry): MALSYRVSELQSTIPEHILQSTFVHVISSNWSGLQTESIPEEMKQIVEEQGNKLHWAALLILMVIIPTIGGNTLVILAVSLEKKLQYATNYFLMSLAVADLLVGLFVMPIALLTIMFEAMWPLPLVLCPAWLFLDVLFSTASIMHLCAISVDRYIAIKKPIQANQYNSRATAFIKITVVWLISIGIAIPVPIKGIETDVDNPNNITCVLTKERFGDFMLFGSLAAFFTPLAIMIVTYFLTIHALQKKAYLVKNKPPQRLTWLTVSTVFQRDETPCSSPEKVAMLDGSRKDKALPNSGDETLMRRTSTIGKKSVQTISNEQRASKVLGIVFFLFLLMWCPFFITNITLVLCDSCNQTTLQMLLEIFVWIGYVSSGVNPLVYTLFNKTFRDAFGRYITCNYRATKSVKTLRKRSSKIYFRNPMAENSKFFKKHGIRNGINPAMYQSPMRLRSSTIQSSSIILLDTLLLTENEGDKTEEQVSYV

Question: With NC[C@H]1C[C@@H]1c1cc(O)ccc1OCC1CC1 as the molecule, how does the bioavailability [1] read?
Answer: Its bioavailability is 3.2%.

Question: Which results are given for C=CCOc1ccc(F)cc1[C@H]1C[C@@H]1CN.Cl?
Answer: EC50 [2]: 0.0042 µM; Emax [3]: 87%; Activity [4]: inactive; EC50 [5]: 0.374 µM; Emax [6]: 56%; Ratio EC50 (Homo sapiens): 89; inhibition at 10 µM (CYP2D6): 43%; inhibition at 10 µM (CYP2C9): 35%; inhibition at 10 µM (CYP2C19): 22%; inhibition at 10 µM (CYP2B6): 80%; inhibition (INH) [7]: Dose-dependent effect; inhibition at […] (hERG (KCNH2) [8]): 6.4%; inhibition at […] (hERG (KCNH2) [9]): 8.7%; inhibition at 3.3 µM (hERG (KCNH2) [10]): 18%; inhibition at 10 µM (hERG (KCNH2) [11]): 29%; inhibition at 30 µM (hERG (KCNH2) [12]): 45%; Ki [13]: < 1 µM; Ki [14]: < 1 µM; Ki [15]: < 1 µM; Ki [16]: < 1 µM; Ki [17]: < 1 µM; Ki (D(3) dopamine receptor): < 1 µM; Activity (Mus musculus): Dose-dependent effect; inhibition at 10 µM (CYP3A4): 15%; Ki [18]: < 1 µM
